ChEMBL document CHEMBL1154576, “Isolation, structure determination, and biological activity of Lyngbyabellin A from the marine cyanobacterium lyngbya majuscula” (J Nat Prod, 2000)
≈ marks a conversion by molar mass, not a printed value. Calls of active or inactive are those of the source. No cut-off for these calls is given here.

Legend:
A10 [1] = assay: Disruption of cellular microfilament network in rat A10 cells at 0.01 to 5.0 ug/mL; format: functional, cell-based
Outline: (§1)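 A-10 smooth muscle cells grown on glass coverslips in Basal Medium Eagle with 10% fetal calf serum, exposed to a range of concentrations or vehicle for 24 h. Microfilaments stained 45 min with 100 nM TRITC-phalloidin, chromatin stained with DAPI, and cells examined by fluorescence microscopy.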

[2] = molecular target: T1, DNA topoisomerase 1 (Homo sapiens) (UniProt P11387); assay: Inhibition of topoisomerase 1 at 10 ug/mL
T1 sequence (whole entry): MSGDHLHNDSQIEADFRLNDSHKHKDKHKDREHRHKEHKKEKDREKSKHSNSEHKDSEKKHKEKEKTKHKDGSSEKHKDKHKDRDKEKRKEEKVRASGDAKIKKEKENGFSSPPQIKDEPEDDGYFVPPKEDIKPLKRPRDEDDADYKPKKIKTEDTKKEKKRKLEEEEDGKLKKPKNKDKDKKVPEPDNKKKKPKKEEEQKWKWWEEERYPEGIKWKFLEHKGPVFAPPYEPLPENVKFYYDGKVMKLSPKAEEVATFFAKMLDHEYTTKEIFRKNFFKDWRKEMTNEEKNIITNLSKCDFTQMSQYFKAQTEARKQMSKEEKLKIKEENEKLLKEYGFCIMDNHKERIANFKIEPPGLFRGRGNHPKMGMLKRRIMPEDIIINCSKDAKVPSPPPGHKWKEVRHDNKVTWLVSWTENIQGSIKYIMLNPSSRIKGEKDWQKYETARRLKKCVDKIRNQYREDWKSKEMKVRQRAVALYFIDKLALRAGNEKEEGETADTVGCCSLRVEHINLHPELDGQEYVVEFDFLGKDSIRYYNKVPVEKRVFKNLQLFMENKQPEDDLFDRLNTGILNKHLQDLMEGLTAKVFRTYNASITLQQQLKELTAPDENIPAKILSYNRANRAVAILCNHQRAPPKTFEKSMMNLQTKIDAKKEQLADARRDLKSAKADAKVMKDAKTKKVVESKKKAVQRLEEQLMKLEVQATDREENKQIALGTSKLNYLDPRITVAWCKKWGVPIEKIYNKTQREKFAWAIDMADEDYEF

A10 [3] = assay: Disruption of cytoskeleton in rat A10 cells assessed as neuron-like gross cellular morphology; format: functional, cell-based; outline: as §1
KB = assay: Cytotoxicity against human KB cells; format: functional, cell-based
A10 [4] = assay: Disruption of microtubules in rat A10 cells; format: functional, cell-based
LoVo = assay: Cytotoxicity against human LoVo cells; format: functional, cell-based
Mus musculus = organism: Mus musculus; assay: Toxicity in mouse assessed as lethal dose; format: organism-based; settings: in vivo
A10 [5] = assay: Disruption of cytoskeleton in rat A10 cells assessed as cells with two nuclei; format: functional, cell-based; outline: as §1
A10 [6] = assay: Induction of apoptosis in rat A10 cells assessed as apoptotic bodies at 0.01 ug/mL; format: functional, cell-based; outline: as §1
[7] = molecular target: T1, DNA topoisomerase 1 (Homo sapiens); assay: Inhibition of topoisomerase 1 at 5 ug/mL
M16 = assay: Antitumor activity against mouse M16 cells at 1.2 to 1.5 mg/kg; format: functional, organism-based
Outline: (§2)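 In vivo mice with murine colon adenocarcinoma C38 or mammary adenocarcinoma M16, dosed at sublethal levels of 1.2-1.5 mg/kg.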

MC-38 = assay: Antitumor activity against mouse C38 cells at 1.2 to 1.5 mg/kg; format: functional, organism-based; outline: as §2

For `CC[C@H](C)[C@@H]1NC(=O)CNC(=O)c2csc(n2)[C@H](C(C)(C)O)OC(=O)C(C)(C)[C@H](CCCC(C)(Cl)Cl)OC(=O)c2csc1n2` [LYNGBYABELLIN A], the Activity (A10 [1]) was “Active”, the Activity [2] was “inactive” and the Activity (A10 [3]) was “Active”. The IC50 (KB) was 0.03 µg/mL (≈ 0.0434 µM), the Activity (A10 [4]) was “inactive” and the IC50 (LoVo) was 0.5 µg/mL (≈ 0.723 µM). The Activity (Mus musculus) was 2.4 mg/kg, the Activity (A10 [5]) was “Active” and the Activity (A10 [6]) was “Active”. The Activity [7] was “inactive”, the Activity (M16) was “inactive” and the Activity (MC-38) was “inactive”.
